Measurements taken from ChEMBL document CHEMBL3616378 (J Med Chem, 2015).

Assays:
[1] = biological target: T1, Metabotropic glutamate receptor 8 (Homo sapiens, UniProt O00222); test: Agonist activity at human recombinant mGlu8 receptor expressed in AV12 cells assessed as stimulation of Ca2+ mobilization after 1.5 hrs by FLIPR assay; assay type: functional, cell-based
Rattus norvegicus [2] = test: Toxicity in Sprague-Dawley rat assessed as impairment of neuromuscular coordination at 3 mg/kg, ip after 1 to 3 hrs by rotarod test; assay type: organism-based; conditions: in vivo
[3] = Oral bioavailability in Sprague-Dawley rat at 5 mg/kg; assay type: ADME, organism-based; conditions: in vivo
How it was run: (§1)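 Compound dissolved in water, pH adjusted to 7–7.5 with NaOH; single dose to fasted male Sprague–Dawley rats (~250 g) by oral gavage, intravenous or intraperitoneal route. Serial blood (11–12 samples per rat) from jugular vein catheter into EDTA tubes, centrifuged, frozen; 25 µL plasma mixed with methanol:water (1:1) containing analogue internal standard.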

[4] = Cmax in Sprague-Dawley rat at 1 mg/kg, iv; assay type: ADME, organism-based; parameters: dose 1 mg/kg, route intravenous; conditions: in vivo
How it was run: (§2)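 Fasted male Sprague–Dawley rats (~250 g) received a single dose of compound dissolved in water and adjusted to pH 7–7.5 with NaOH, given iv, by oral gavage or ip. Serial blood samples (11–12 per rat) were drawn from a jugular vein catheter into EDTA and kept frozen. Plasma was mixed with methanol:water (1:1) containing an analogue internal standard for analysis. Mean plasma parameters are reported.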

[5] = biological target: T2, Metabotropic glutamate receptor 3 (Homo sapiens, UniProt Q14832); test: Antagonist activity at human recombinant mGlu3 receptor expressed in AV12 cells assessed as inhibition of glutamate-stimulated Ca2+ mobilization after 1.5 hrs by FLIPR assay; assay type: functional, cell-based
T2 sequence (Q14832 whole entry): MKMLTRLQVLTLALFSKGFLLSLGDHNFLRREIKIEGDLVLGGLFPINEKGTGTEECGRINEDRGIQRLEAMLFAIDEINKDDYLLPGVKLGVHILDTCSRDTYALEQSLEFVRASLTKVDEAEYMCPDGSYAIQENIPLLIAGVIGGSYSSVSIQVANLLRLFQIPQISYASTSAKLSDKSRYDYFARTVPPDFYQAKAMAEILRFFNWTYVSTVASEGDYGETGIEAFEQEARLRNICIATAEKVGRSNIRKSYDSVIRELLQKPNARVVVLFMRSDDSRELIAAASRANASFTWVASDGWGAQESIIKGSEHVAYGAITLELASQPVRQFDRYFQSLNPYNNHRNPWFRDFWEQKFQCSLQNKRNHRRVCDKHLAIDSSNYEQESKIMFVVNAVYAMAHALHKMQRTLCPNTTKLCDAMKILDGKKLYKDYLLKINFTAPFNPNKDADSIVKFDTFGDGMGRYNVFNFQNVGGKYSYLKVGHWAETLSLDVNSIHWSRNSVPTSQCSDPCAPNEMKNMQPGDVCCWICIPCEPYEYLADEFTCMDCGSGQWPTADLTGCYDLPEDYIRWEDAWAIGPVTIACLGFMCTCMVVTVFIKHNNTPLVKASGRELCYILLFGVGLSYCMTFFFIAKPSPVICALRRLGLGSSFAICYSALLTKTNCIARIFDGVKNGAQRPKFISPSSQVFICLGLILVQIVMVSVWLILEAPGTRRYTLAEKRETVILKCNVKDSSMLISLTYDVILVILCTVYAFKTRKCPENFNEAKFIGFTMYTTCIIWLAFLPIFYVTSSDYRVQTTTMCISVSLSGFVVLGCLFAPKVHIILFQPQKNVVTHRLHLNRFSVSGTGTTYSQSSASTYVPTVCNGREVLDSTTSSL

Rattus norvegicus [6] = test: Toxicity in Sprague-Dawley rat assessed as impairment of neuromuscular coordination at 10 mg/kg, ip after 2 to 3 hrs by rotarod test; assay type: organism-based; conditions: in vivo
Rattus norvegicus [7] = test: Toxicity in Sprague-Dawley rat assessed as impairment of neuromuscular coordination at 10 mg/kg, ip after 1 hr by rotarod test; assay type: organism-based; conditions: in vivo
[8] = Tmax in Sprague-Dawley rat at 5 mg/kg, po; assay type: ADME, organism-based; conditions: in vivo; how it was run: as §1
CYP2C9 = CYP2C9 (Homo sapiens, UniProt P11712); test: Inhibition of human CYP2C9 at 10 uM; assay type: ADME
How it was run: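 Inhibition of human CYP isoforms was measured with the compound tested at 10 µM.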

[9] = Cmax in Sprague-Dawley rat at 5 mg/kg, po; assay type: ADME, organism-based; parameters: dose 5 mg/kg, route oral; conditions: in vivo; how it was run: as §2
[10] = biological target: T2, Metabotropic glutamate receptor 3; test: Displacement of [3H]-459477 from human recombinant mGlu3 receptor expressed in AV12 cells after 90 mins by liquid scintillation counting; assay type: cell-based
[11] = Drug level in Sprague-Dawley rat cerebrospinal fluid at 10 mg/kg, ip after 4 hrs; assay type: ADME, organism-based; conditions: read-out: Drug uptake
How it was run: (§3)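 Male Sprague–Dawley rats received single ip doses of 1, 3 or 10 mg/kg. Cerebrospinal fluid and plasma levels were determined at 0.5, 1 and 4 h. Mean csf concentration (nM ± SEM) is reported.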

[12] = biological target: Metabotropic glutamate receptor 2 (Homo sapiens, UniProt Q14416); test: Agonist activity at wild type human recombinant mGlu2 receptor expressed in AV12 cells assessed as stimulation of Ca2+ mobilization after 1 hr by FLIPR assay; assay type: functional, cell-based
[13] = Cmax in Sprague-Dawley rat at 3 mg/kg, ip; assay type: ADME, organism-based; parameters: dose 3 mg/kg, route intraperitoneal; conditions: in vivo; how it was run: as §2
[14] = Fraction unbound in rat plasma; assay type: ADME, cell-free
[15] = Cmax in Sprague-Dawley rat at 10 mg/kg, ip; assay type: ADME, organism-based; parameters: dose 10 mg/kg, route intraperitoneal; conditions: in vivo; how it was run: as §2
[16] = Fraction unbound in human plasma; assay type: ADME, cell-free
[17] = Half life in Sprague-Dawley rat at 1 mg/kg, iv; assay type: ADME, organism-based; conditions: in vivo; how it was run: as §2
[18] = biological target: T2, Metabotropic glutamate receptor 3; test: Agonist activity at human recombinant mGlu3 receptor expressed in AV12 cells assessed as stimulation of Ca2+ mobilization after 1.5 hrs by FLIPR assay; assay type: functional, cell-based
[19] = biological target: Metabotropic glutamate receptor 3 (Homo sapiens, UniProt Q14832, D279E/Q306L); test: Agonist activity at human recombinant mGlu3 receptor D279E and Q306L mutant expressed in AV12 cells assessed as stimulation of Ca2+ mobilization after 1 hr by FLIPR assay; assay type: functional, cell-based
Metabotropic glutamate receptor 3 (Homo sapiens, UniProt Q14832, D279E/Q306L), sequence (Q14832 23-879 D279E/Q306L limits assumed): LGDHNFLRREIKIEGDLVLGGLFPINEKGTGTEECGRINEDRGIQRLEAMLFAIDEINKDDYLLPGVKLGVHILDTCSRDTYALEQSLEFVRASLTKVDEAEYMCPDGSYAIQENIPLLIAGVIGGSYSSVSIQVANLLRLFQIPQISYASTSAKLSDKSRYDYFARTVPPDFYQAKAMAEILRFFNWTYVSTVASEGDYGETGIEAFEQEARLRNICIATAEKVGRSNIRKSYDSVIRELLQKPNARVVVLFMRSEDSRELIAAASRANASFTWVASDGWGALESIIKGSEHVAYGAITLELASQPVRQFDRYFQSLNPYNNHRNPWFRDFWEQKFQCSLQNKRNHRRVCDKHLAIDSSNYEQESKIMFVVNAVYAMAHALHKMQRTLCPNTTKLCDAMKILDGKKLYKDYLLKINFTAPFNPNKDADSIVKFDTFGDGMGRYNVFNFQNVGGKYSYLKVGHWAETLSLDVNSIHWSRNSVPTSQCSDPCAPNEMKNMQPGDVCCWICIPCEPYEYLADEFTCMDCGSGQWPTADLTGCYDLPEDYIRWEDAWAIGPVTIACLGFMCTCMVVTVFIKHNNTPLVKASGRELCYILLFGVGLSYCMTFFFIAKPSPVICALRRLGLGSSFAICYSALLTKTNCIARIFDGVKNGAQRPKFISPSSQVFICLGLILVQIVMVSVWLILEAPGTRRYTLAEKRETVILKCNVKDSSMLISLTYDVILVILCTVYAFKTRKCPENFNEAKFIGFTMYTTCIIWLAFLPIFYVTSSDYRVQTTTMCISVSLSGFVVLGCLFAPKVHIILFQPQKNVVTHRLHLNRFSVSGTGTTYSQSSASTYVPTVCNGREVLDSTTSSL

[20] = Half life in Sprague-Dawley rat at 1 mg/kg, ip; assay type: ADME, organism-based; conditions: in vivo; how it was run: as §2
[21] = Plasma concentration in Sprague-Dawley rat at 10 mg/kg, ip after 4 hrs; assay type: ADME, organism-based
How it was run: (§4)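 Separate experiment: single ip doses of 1, 3 and 10 mg/kg to rats, compound in water adjusted to pH 7–7.5 with NaOH; plasma (with csf) sampled at 0.5, 1 and 4 h; mean plasma concentrations ± SEM reported.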

[22] = AUC (0 to 24 hrs) in Sprague-Dawley rat at 5 mg/kg, po; assay type: ADME, organism-based; parameters: time < 24 hr, dose 5 mg/kg, route oral; conditions: in vivo; how it was run: as §2
[23] = Half life in Sprague-Dawley rat at 3 mg/kg, ip; assay type: ADME, organism-based; conditions: in vivo; how it was run: as §2
[24] = biological target: Metabotropic glutamate receptor 4 (Homo sapiens, UniProt Q14833); test: Antagonist activity at human recombinant mGlu4 receptor expressed in AV12 cells assessed as inhibition of glutamate-stimulated Ca2+ mobilization after 1 hr by FLIPR assay; assay type: functional, cell-based
Metabotropic glutamate receptor 4, sequence (Q14833 whole entry): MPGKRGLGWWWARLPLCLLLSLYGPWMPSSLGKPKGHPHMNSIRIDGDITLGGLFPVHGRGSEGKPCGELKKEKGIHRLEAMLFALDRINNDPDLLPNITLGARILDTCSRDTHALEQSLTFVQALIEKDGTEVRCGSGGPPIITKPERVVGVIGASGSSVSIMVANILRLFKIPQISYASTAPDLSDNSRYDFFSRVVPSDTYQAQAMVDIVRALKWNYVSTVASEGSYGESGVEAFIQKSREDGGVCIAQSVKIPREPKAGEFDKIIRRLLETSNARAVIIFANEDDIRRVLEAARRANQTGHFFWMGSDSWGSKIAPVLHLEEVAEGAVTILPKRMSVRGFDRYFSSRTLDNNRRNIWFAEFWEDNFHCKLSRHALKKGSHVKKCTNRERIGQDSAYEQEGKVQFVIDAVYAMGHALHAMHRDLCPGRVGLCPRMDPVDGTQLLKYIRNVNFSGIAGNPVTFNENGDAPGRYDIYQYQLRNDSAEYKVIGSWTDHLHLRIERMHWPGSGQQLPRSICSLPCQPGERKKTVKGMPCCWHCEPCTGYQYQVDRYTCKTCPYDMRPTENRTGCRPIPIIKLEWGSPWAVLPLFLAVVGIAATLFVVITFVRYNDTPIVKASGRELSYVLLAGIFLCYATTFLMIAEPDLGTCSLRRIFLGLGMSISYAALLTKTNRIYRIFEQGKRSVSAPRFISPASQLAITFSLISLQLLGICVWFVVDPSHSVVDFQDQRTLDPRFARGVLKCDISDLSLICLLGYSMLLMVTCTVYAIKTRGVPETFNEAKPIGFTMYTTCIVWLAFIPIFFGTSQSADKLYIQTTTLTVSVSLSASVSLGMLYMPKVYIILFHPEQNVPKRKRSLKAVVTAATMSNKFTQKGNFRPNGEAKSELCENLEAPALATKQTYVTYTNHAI

[25] = Plasma concentration in Sprague-Dawley rat at 3 mg/kg, ip after 0.5 hrs; assay type: ADME, organism-based; how it was run: as §4
[26] = biological target: Metabotropic glutamate receptor 5 (Homo sapiens, UniProt P41594); test: Antagonist activity at human recombinant mGlu5 receptor expressed in AV12 cells assessed as inhibition of glutamate-stimulated Ca2+ mobilization after 1 hr by FLIPR assay; assay type: functional, cell-based
[27] = Metabolic stability of the compound in human hepatocytes assessed as loss of compound at 2 uM; assay type: ADME, cell-based, Hepatocyte; conditions: read-out: Drug degradation
How it was run: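 Hepatocytes from mouse, rat, dog and human; compound tested at 2 µM; percent loss of parent compound measured.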

[28] = Drug level in Sprague-Dawley rat cerebrospinal fluid at 1 mg/kg, ip after 0.5 hrs; assay type: ADME, organism-based; conditions: read-out: Drug uptake; how it was run: as §3
[29] = Plasma concentration in Sprague-Dawley rat at 3 mg/kg, ip after 4 hrs; assay type: ADME, organism-based; how it was run: as §4
[30] = biological target: T2, Metabotropic glutamate receptor 3; test: Agonist activity at wild type human recombinant mGlu3 receptor expressed in AV12 cells assessed as stimulation of Ca2+ mobilization after 1 hr by FLIPR assay; assay type: functional, cell-based
[31] = Plasma concentration in Sprague-Dawley rat at 1 mg/kg, ip after 0.5 hrs; assay type: ADME, organism-based; how it was run: as §4
[32] = biological target: T2, Metabotropic glutamate receptor 3; test: Antagonist activity at human recombinant mGlu3 receptor expressed in AV12 cells assessed as reversal of DCG-4-inhibited, forskolin-stimulated cAMP production after 1 hr by fluorescence assay; assay type: functional, cell-based
[33] = biological target: Metabotropic glutamate receptor 3 (Homo sapiens, UniProt Q14832, D279E); test: Agonist activity at human recombinant mGlu3 receptor D279E mutant expressed in AV12 cells assessed as stimulation of Ca2+ mobilization after 1 hr by FLIPR assay; assay type: functional, cell-based
Metabotropic glutamate receptor 3 (Homo sapiens, UniProt Q14832, D279E), sequence (Q14832 23-879 D279E limits assumed): as the sequence (Q14832 23-879 D279E/Q306L limits assumed) above, with L284Q counted along it

[34] = biological target: Metabotropic glutamate receptor 2 (Homo sapiens, UniProt Q14416, L300Q); test: Agonist activity at human recombinant mGlu2 receptor L300Q mutant expressed in AV12 cells assessed as stimulation of Ca2+ mobilization after 1 hr by FLIPR assay; assay type: functional, cell-based
[35] = biological target: T1, Metabotropic glutamate receptor 8; test: Agonist activity at human recombinant mGlu8 receptor expressed in AV12 cells assessed as inhibition of forskolin-stimulated cAMP production after 1 hr by fluorescence assay; assay type: functional, cell-based
[36] = biological target: Metabotropic glutamate receptor 1 (Homo sapiens, UniProt Q13255); test: Antagonist activity at human recombinant mGlu1 receptor expressed in AV12 cells assessed as inhibition of glutamate-stimulated Ca2+ mobilization after 1 hr by FLIPR assay; assay type: functional, cell-based
Metabotropic glutamate receptor 1, sequence (Q13255 whole entry): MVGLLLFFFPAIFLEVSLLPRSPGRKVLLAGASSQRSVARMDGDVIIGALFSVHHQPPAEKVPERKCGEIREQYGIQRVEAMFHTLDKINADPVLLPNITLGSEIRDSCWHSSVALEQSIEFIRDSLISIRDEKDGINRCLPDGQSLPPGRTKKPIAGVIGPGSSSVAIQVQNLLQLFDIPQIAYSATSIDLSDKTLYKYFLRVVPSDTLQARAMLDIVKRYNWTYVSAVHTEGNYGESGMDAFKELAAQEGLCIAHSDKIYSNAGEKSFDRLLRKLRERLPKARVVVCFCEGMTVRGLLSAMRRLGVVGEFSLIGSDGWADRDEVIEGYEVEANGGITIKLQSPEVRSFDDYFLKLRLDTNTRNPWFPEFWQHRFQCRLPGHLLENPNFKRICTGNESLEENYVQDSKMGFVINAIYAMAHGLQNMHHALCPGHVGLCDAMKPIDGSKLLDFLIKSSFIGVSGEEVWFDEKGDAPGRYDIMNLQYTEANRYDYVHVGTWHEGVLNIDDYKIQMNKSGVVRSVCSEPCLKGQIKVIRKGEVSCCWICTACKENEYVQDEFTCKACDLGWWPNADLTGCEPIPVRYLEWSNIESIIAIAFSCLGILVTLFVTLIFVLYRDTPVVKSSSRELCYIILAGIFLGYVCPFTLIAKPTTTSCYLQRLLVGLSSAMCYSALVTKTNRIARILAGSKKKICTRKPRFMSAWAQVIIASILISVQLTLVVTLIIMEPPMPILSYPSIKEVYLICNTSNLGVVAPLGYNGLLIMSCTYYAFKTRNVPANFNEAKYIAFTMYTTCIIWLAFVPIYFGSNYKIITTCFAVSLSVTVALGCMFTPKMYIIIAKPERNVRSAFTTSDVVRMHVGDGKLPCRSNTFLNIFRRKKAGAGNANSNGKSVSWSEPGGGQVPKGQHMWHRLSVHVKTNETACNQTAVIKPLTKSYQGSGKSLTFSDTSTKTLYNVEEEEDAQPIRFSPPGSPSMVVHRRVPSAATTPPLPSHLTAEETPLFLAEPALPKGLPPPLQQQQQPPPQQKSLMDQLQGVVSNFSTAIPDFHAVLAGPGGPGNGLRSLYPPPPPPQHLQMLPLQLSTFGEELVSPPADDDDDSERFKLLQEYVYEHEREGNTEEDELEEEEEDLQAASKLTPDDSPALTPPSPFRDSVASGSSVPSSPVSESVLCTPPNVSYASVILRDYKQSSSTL

T1 sequence (O00222 whole entry): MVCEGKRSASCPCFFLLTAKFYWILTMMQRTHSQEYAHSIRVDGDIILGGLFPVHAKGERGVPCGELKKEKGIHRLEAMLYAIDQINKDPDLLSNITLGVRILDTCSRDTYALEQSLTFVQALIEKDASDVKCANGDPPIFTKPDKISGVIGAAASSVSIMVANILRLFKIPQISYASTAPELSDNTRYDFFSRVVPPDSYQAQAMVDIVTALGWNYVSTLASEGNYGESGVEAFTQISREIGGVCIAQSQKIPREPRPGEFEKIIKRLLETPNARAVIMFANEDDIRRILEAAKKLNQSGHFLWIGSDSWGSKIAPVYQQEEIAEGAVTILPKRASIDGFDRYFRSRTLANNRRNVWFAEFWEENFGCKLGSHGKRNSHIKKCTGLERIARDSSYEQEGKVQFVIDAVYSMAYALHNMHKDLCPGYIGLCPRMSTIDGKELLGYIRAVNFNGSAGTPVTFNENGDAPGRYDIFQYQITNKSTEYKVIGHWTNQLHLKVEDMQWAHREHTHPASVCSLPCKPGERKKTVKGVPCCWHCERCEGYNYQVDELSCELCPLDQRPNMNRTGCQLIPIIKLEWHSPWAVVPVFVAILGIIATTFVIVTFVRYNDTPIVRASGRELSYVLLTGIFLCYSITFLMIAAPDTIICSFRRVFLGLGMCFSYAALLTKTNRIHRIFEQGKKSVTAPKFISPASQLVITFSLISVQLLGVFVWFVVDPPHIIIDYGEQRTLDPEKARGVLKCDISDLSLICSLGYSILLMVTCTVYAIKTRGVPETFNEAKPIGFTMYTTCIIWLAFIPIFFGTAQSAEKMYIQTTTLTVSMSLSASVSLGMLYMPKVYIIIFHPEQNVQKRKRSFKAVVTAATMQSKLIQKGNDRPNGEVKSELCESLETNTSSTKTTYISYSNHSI

N[C@@]1(C(=O)O)C[C@@H](Sc2nc[nH]n2)[C@H]2[C@H](C(=O)O)[C@H]21
EC50 [1]: > 25 µM
Activity (Rattus norvegicus [2]): Non-toxic
bioavailability [3]: 4%
Cmax [4]: 9.54 µM
IC50 [5]: 25.2 µM
Activity (Rattus norvegicus [6]): Non-toxic
Activity (Rattus norvegicus [7]): Toxic
Tmax [8]: 0.5 h
inhibition at 10 µM (CYP2C9): < 10%
Cmax [9]: 0.22 µM
Ki [10]: 0.156 µM
concentration at 4 h [11]: 0.0867 µM
EC50 [12]: 0.0201 µM
Cmax [13]: 8.05 µM
fraction unbound [14]: > 0.98
Cmax [15]: 31.1 µM
fraction unbound [16]: > 0.98
half-life [17]: 3.3 h
EC50 [18]: > 25 µM
EC50 [19]: 1.17 µM
half-life [20]: 1.2 h
concentration at 4 h [21]: 3.02 µM
AUC(0-t) at 24 h [22]: 1010 nM·h
half-life [23]: 3.2 h
IC50 [24]: > 12.5 µM
concentration at 0.5 h [25]: 10.1 µM
IC50 [26]: > 12.5 µM
metabolised at 2 µM [27]: < 10%
concentration at 0.5 h [28]: 0.0488 µM
concentration at 4 h [29]: 0.7 µM
EC50 [30]: 5.68 µM
concentration at 0.5 h [31]: 6 µM
IC50 [32]: 2.73 µM
EC50 [33]: 2.18 µM
EC50 [34]: 0.0221 µM
EC50 [35]: 10.1 µM
IC50 [36]: > 12.5 µM
